High-throughput results (PubChem BioAssay)
PRMT1 FP inh = inhibitors of human PRMT1; inhibition, % at 2.79 µM; recombinant PRMT1, activity-based probe fluorescence polarization; 1.3% of 370,000 active; Q99873;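 active = inhibition above about 21% made by adding two undisclosed values, limit read from the data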
ABHD4 inh = inhibitors of mouse ABHD4; Q8VD66; purified mABHD4, FP-Rh probe fluorescence polarization; inhibition, % at 8.92 µM; 0.54% of 370,000 active;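 active = inhibition exceeding the mean over every tested compound plus 3 SD, cut at about 30% in these data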
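Assay system: Wild-type mouse ABHD4 protein | Medium: HEPES pH 7.0 buffer, 150 mM NaCl, 0.01% Pluronic F-127 | Incubation: Enzyme–compound pre-incubation 45 min, then probe 60 min, both 25 °C | Technique: Fluorescence polarization with parallel and perpendicular emission, 525/598 nm | Evaluation: % inhibition of FP-Rh probe binding versus controls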
TCR CD3 inh = blocks the human TCR-CD3 interaction. inhibition, % at 9.4 µM. AID 651800. 0.37% of 360,000 active. TAMRA-labeled TCR probe fluorescence, biochemical;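 also: recombinant mutant TCR 2C K166C tagged with TAMRA read by polarization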
SIAE primary = blocks human sialic acid acetylesterase; SIAE FP-Rh probe binding, fluorescence polarization; inhibition, % at 9.66 µM; 0.69% of 370,000 active; AID 1053197;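 active = inhibition above a cutoff: mean of compounds within the control limits plus 3 SD of those, cut at about 17% in these data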
HTRA1 inhibitor = HTRA1 (human) protease inhibition. Q92743. recombinant HTRA1, FP-rhodamine activity-based probe, fluorescence polarization. inhibition, % at 5.96 µM. 0.5% of 340,000 active; in the data active = inhibition above about 36%
Target sequence (Q92743 whole entry, looked up): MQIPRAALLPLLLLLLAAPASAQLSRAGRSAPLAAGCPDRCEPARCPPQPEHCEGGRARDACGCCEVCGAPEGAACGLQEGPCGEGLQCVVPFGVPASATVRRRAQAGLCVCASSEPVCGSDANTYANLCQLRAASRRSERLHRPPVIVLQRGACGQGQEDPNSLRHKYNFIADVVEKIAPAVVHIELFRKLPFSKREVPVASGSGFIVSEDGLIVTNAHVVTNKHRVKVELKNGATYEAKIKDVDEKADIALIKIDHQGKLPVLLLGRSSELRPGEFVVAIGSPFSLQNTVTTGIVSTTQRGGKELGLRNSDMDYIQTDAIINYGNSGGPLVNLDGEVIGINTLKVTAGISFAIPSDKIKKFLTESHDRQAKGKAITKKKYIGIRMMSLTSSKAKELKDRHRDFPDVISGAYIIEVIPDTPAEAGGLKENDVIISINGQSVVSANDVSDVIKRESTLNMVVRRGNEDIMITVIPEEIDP
HTRA1 inh conf = confirmation of human HTRA1 inhibitors. 66% of 1,600 active. recombinant HTRA1, FP-rhodamine activity-based probe, fluorescence polarization. shares compounds with HTRA1 inhibitor. inhibition, % at 5.96 µM;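 active = mean inhibition over three repeats above a set limit taken from the earlier primary screen, cut at about 37% in these data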;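 also: inhibitors block probe binding so polarization drops and inhibition rises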
BSA probe FL = interferes with TAMRA-BSA probe, flagging TCR-CD3 hits; TAMRA-labeled BSA probe fluorescence counterscreen; 10% of 1,200 active; shares compounds with TCR CD3 inh; AID 652035; inhibition, % at 9.4 µM; in the data active = inhibition above about 23%
TCR-CD3 conf = confirmation of human TCR-CD3 interaction inhibitors; shares compounds with TCR CD3 inh; 48% of 1,200 active; TAMRA-labeled TCR probe fluorescence binding assay; inhibition, % at 9.4 µM
PRMT1 inh conf = PRMT1 (human) inhibition, FP confirmation; inhibition, % at 2.79 µM; AID 687036; shares compounds with PRMT1 FP inh; recombinant His-PRMT1, activity-based probe fluorescence polarization; 42% of 3,300 active;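 active = mean inhibition across replicates above the hit cutoff derived for the earlier primary screen, cut at about 22% in these data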
ABHD4 confirm = confirmation of mouse ABHD4 inhibitors; shares compounds with ABHD4 inh; purified mABHD4, FP-Rh probe fluorescence polarization; inhibition, % at 8.92 µM; 55% of 1,800 active;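 active = mean inhibition across replicates above the hit cutoff set in the primary screen, cut at about 30% in these data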
SIAE confirm = human SIAE inhibition, confirmation. SIAE FP-Rh activity-based probe, fluorescence polarization. inhibition, % at 9.66 µM. shares compounds with SIAE primary. 13% of 2,300 active;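 active = mean inhibition of the replicates above the hit cutoff set in the primary screen, cut at about 17% in these data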;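 also: inhibitors lower polarization as more probe stays unbound to SIAE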
Large screens that a line does not name were inactive (follow-up assays come after a bar, where shown); ! = not confirmed by another sample. An excerpt weighted towards active compounds, which were near 2.6% of everything screened. Rule as the data show it, unless noted: active = inhibition above about 19%; inactive = the rest.

COC(=O)C1=C(c2ccc(C(C)=O)cc2)C[C@@H]2CC[C@H]1N2C(=O)NCc1ccc(C(F)(F)F)cc1	none (no result: PRMT1 FP inh, ABHD4 inh, TCR CD3 inh, SIAE primary)
O=C(N/N=C/c1c(O)n(CCc2ccccc2)c(=O)[nH]c1=O)c1ccccc1O	ABHD4 inh 39, TCR CD3 inh 23 | BSA probe FL inactive | TCR-CD3 conf 28
CCOc1ccccc1-n1c(O)c(C=Nc2ccc(N(CC)CC)cc2)c(=O)[nH]c1=O	ABHD4 inh 67, TCR CD3 inh 24, HTRA1 inhibitor 58 | HTRA1 inh conf inactive | BSA probe FL inactive | TCR-CD3 conf inactive | ABHD4 confirm inactive
CN(C)[C@@H]1C(=O)C(C(N)=O)=C(O)[C@@]2(O)C(=O)C3=C(O)c4c(O)cccc4[C@@](C)(O)[C@H]3[C@H](O)[C@@H]12	PRMT1 FP inh 61, ABHD4 inh 63, TCR CD3 inh 45, HTRA1 inhibitor 51 | HTRA1 inh conf inactive | BSA probe FL inactive | TCR-CD3 conf 27
CCN(CC)c1ccc(N=Cc2c(O)[nH]c(=O)[nH]c2=O)cc1	PRMT1 FP inh 31, ABHD4 inh 57, HTRA1 inhibitor 53 | HTRA1 inh conf inactive | ABHD4 confirm inactive
CC/C(=N\NC(=O)c1ccccc1Cl)c1c(O)n(C2CCCCC2)c(=O)[nH]c1=O	TCR CD3 inh 21 | BSA probe FL inactive | TCR-CD3 conf inactive
CCOc1ccc(-n2c(O)c(C=Nc3ccc(N(CC)CC)cc3)c(=O)[nH]c2=O)cc1	none
CN(C)[C@@H]1C(=O)C(C(N)=O)=C(O)[C@@]2(O)C(=O)C3=C(O)c4c(O)ccc(Cl)c4[C@@](C)(O)[C@H]3C[C@@H]12	PRMT1 FP inh 24, ABHD4 inh 57, HTRA1 inhibitor 40 | HTRA1 inh conf inactive | ABHD4 confirm inactive
C=CCN1CCc2cccc3c2[C@H]1Cc1ccc(O)c(O)c1-3	PRMT1 FP inh 40, ABHD4 inh 44, HTRA1 inhibitor 63 | HTRA1 inh conf 80 | ABHD4 confirm inactive
CCN(CC)c1ccc(N=Cc2c(O)n(Cc3ccccc3)c(=O)[nH]c2=O)cc1	none
Cc1cc(C)cc(N2C(=O)NC(=O)/C(=C\c3cccn3-c3ccccc3)C2=O)c1	none
NCCc1cc(O)c(O)cc1O	PRMT1 FP inh 43!, ABHD4 inh 45, TCR CD3 inh 170, SIAE primary 91, HTRA1 inhibitor 73 | HTRA1 inh conf 48 | BSA probe FL active | TCR-CD3 conf active | ABHD4 confirm 92
Cn1ccnc1P(=S)(c1nccn1C)c1nccn1C	HTRA1 inhibitor 71 | HTRA1 inh conf 106
CC1CCCCC1NC(=O)CNC(=S)N1CC2CC(C1)c1cccc(=O)n1C2 (stereo unspecified)	none
Cc1cc(-c2cc(C)c(N)c(C)c2)cc(C)c1N	none
CCOC(=O)C1CCCN(c2ccc([N+](=O)[O-])c3nonc23)C1 (stereo unspecified)	PRMT1 FP inh 122, ABHD4 inh 67, TCR CD3 inh 140, SIAE primary 21, HTRA1 inhibitor 47 | HTRA1 inh conf 56 | BSA probe FL 168 | TCR-CD3 conf 134 | PRMT1 inh conf 135 | ABHD4 confirm 56 | SIAE confirm 47
O=C1NC(=O)N(c2ccccc2)C(=O)/C1=C/c1ccoc1	TCR CD3 inh 24 | BSA probe FL inactive | TCR-CD3 conf inactive
COc1cc(CN=Cc2c(O)n(C(C)(C)C)c(=O)[nH]c2=O)cc(OC)c1	none
O=C(COC(=O)Cc1ccccc1)NC(=O)NC1CCCCC1	HTRA1 inhibitor 36 | HTRA1 inh conf 38
COc1cc(/C=C2/C(=O)NC(=O)N(c3ccccc3)C2=O)ccc1O	none
CC(=O)c1ccc2c(c1)C1C(Cl)C(Sc3ccccc3[N+](=O)[O-])CC1C(C(=O)O)N2 (stereo unspecified)	PRMT1 FP inh 49, ABHD4 inh 54, TCR CD3 inh 28, SIAE primary 21, HTRA1 inhibitor 88 | HTRA1 inh conf 71 | BSA probe FL inactive | TCR-CD3 conf inactive | PRMT1 inh conf 23 | ABHD4 confirm 104 | SIAE confirm inactive
CN1C(=O)/C(=C/c2cccn2-c2ccc3ccccc3c2)C(=O)NC1=S	PRMT1 FP inh 44, ABHD4 inh 65, HTRA1 inhibitor 60 | HTRA1 inh conf inactive | ABHD4 confirm inactive
N#CC1C(C#N)C2CCC1C1C2N1c1ccccc1 (stereo unspecified)	none
CN(N)N=Nc1nc2c([nH]1)c(=O)n(C)c(=O)n2C	none
CCN1C[C@]2(COC)CC[C@H](O)[C@@]34C5C[C@@H]6[C@@H](OC)C[C@@](O)(C5[C@H]6O)[C@](O)([C@@H](OC)C23)[C@@H]14 (stereo partly specified)	none
CC1=C[C@@H]2c3cccc4[nH]cc(c34)C[C@H]2N(C)C1	PRMT1 FP inh 39, SIAE primary 17, HTRA1 inhibitor 40 | HTRA1 inh conf inactive | PRMT1 inh conf 36 | SIAE confirm inactive
COC(=O)C1=C(c2cccc3c2S(=O)(=O)c2ccccc2-3)C[C@@H]2CC[C@H]1N2C(=O)N1CCc2cc(OC)c(OC)cc2C1	none
CC[n+]1c(-c2ccccc2)c2cc(N)ccc2c2ccc(N)cc21	PRMT1 FP inh 37, ABHD4 inh 82, TCR CD3 inh 90, SIAE primary 54, HTRA1 inhibitor 109 | HTRA1 inh conf 118 | BSA probe FL 103 | TCR-CD3 conf 93 | PRMT1 inh conf inactive | ABHD4 confirm 105 | SIAE confirm 67
CCOC(=O)CCCCCNC(=O)c1c(O)[nH]c(=O)[nH]c1=O	none
O=c1[nH]c(=S)n(C2CC2)c(O)c1C=NCCc1ccccc1	none (no result: HTRA1 inhibitor)
COC1=C(OC)[C@]23CCc4ccc(OC)c(OC)c4[C@]2(CCN3C)CC1=O	none
COc1ccc(-c2ccc3c(c2)CN(C(=S)NCCc2ccccc2)Cc2cnnn2-3)cc1	TCR CD3 inh 26 (no result: HTRA1 inhibitor) | BSA probe FL inactive | TCR-CD3 conf inactive
C#CCOC(=O)C1=CCCN(C)C1	none
CCN(CC)c1ccc(N=Cc2c(O)n(-c3ccccc3)c(=O)[nH]c2=O)cc1	PRMT1 FP inh 25, ABHD4 inh 67, HTRA1 inhibitor 40 | HTRA1 inh conf inactive | ABHD4 confirm inactive
CCC(=NC1CC1)c1c(O)n(C2CCCCC2)c(=O)[nH]c1=O	none
